Source: BindingDB's records for doi:10.1021/jm9014197 (Wyeth Research, 2009)

These molecules were tested against T1, Dickkopf-related protein 1 (Homo sapiens, UniProt O94907) (assay: Inhibition of Dkk1-mediated Wnt/beta-catenin signaling in osteosarcoma cells assessed as potentiation of TCF-luciferase response).
T1 sequence (O94907 whole entry): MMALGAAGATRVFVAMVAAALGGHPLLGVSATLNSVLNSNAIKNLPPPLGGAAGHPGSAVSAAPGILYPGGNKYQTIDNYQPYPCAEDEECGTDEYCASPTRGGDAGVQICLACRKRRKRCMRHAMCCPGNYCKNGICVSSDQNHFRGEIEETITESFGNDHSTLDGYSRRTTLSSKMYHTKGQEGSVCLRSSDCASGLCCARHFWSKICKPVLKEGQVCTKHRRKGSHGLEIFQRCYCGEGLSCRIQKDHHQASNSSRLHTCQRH
Summary of the method: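 Cells were transfected with a TCF-luciferase response element plus a renilla standard as the control read-out. Agonism was read as increased luciferase light output relative to DMSO alone. EC50 values are the average of at least two experiments run in triplicate.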

SMILES	EC50
NC1CCN(c2nccc(-c3ccc4ccccc4c3)n2)CC1 [1-(4-(naphthalen-2-yl)pyrimidin-2-yl)piperidin-4-amine]	1000 nM
NCC1CCN(c2nccc(-c3ccc4ccccc4c3)n2)CC1 [(1-(4-(naphthalen-2-yl)pyrimidin-2-yl)piperidin-4-yl)methanamine]	630 nM
CC(=O)NCC1CCN(c2nccc(-c3ccc4ccccc4c3)n2)CC1 [N-((1-(4-(naphthalen-2-yl)pyrimidin-2-yl)piperidin-4-yl)methyl)acetamide]	1900 nM

Other lines, results leading:

EC50	SMILES
7800 nM	Cc1ccc(-c2ccnc(Nc3ccc(S(N)(=O)=O)cc3)n2)s1 [4-(4-(5-methylthiophen-2-yl)pyrimidin-2-ylamino)benzenesulfonamide]
1000 nM	NS(=O)(=O)c1ccc(Nc2nccc(-c3ccc4ccccc4c3)n2)cc1 [4-(4-(naphthalen-2-yl)pyrimidin-2-ylamino)benzenesulfonamide]
9800 nM	Cc1ccc(-c2ccnc(N(C)c3ccc(S(N)(=O)=O)cc3)n2)s1 [4-(methyl(4-(5-methylthiophen-2-yl)pyrimidin-2-yl)amino)benzenesulfonamide]
